Data taken from ChEMBL document CHEMBL4257510, “Mercaptoacetate thioesters and their hydrolysate mercaptoacetic acids jointly inhibit metallo-β-lactamase L1” (Medchemcomm, 2018).
Calls of active or inactive are those of the source. No cut-off for these calls is given here.

Assays:
Bacteria [1] = experiment: Inhibition of bacterial metallo-beta-lactamase ImiS expressed in Escherichia coli BL21 (DE3) at 20 uM using imipenem as substrate preincubated for 30 mins followed by substrate addition
Escherichia coli = experiment: Potentiation of cefazolin-mediated antibacterial activity against Escherichia coli BL21(DE3) assessed as cefazolin MIC at 16 ug/ml after 16 hrs by broth macrodilution method (reference value: 4 ug/ml); type: functional
Outline: (§1)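 E. coli BL21(DE3) carrying pET26b-L1 was grown overnight in Mueller-Hinton broth at 37 °C, pelleted and resuspended to OD600 0.1. MICs were determined by CLSI broth macrodilution after at least 16 h at 37 °C, taking the lowest concentration with no visible growth. Triplicates in at least two independent experiments; highest MIC reported.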

Bacteria [2] = experiment: Inhibition of bacterial metallo-beta-lactamase NDM1 expressed in Escherichia coli BL21 (DE3) at 20 uM using cefazolin as substrate preincubated for 30 mins followed by substrate addition
Bacteria [3] = experiment: Inhibition of bacterial metallo-beta-lactamase L1 expressed in Escherichia coli BL21 (DE3) assessed as cefazolin MIC at 16 ug/ml after 16 hrs by broth macrodilution method (reference value: 32 ug/ml); outline: as §1
Bacteria [4] = experiment: Inhibition of bacterial metallo-beta-lactamase L1 expressed in Escherichia coli BL21 (DE3) assessed as decrease in cefazolin MIC at 16 ug/ml after 16 hrs by broth macrodilution method relative to control; outline: as §1
[5] = Inhibition of bacterial metallo-beta-lactamase L1 expressed in Escherichia coli BL21 (DE3) using cefazolin as substrate preincubated for 30 mins followed by substrate addition; design: species or system Bacteria
Outline: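 IC50 measured at 25 °C with 50 µM cefazolin and inhibitor varied over 0.01–2 µM, after 30 min enzyme–inhibitor pre-incubation. Compounds were dissolved in DMSO and diluted in 30 mM Tris pH 7.0, with final DMSO below 0.1%.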

Bacteria [6] = experiment: Inhibition of bacterial metallo-beta-lactamase L1 expressed in Escherichia coli BL21 (DE3) at 20 uM using cefazolin as substrate preincubated for 30 mins followed by substrate addition relative to control
Bacteria [7] = experiment: Binding affinity to bacterial metallo-beta-lactamase L1 expressed in Escherichia coli BL21 (DE3) treated with 2-(((4-Chlorobenzoyl)methionyl)thio)acetic acid at 2 to 10 mM after 1 hr by STD NMR method
Outline: (§2)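 1H STD-NMR at 300 MHz on-resonance and 2000 MHz off-resonance saturation. Total saturation time 1.5 s, relaxation delay 2.5 s. Samples were run in D2O with 5% DMSO-d6 and 150 mM NaCl at pH 7.5, after 1 h pre-incubation. Compound came from 100 mM stock in DMSO-d6.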

[8] = Drug level assessed as bacterial metallo-beta-lactamase L1-mediated compound formation treated with 2-(((4-Chlorobenzoyl)methionyl)thio)acetic acid by HPLC method; type: ADME; details: bacteria
Outline: (§3)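 L1-mediated hydrolysis of thioester followed by HPLC under IC50 assay conditions, on a C18 column (150 × 4.6 mm, 5 µm) at 1.0 mL/min.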

[9] = Retention time of compound by HPLC method; type: physicochemical; outline: as §3
L929 = experiment: Cytotoxicity against mouse L929 cells up to 200 uM after 48 hrs by CCK8 assay; type: cell-based; details: l929, 48 h
[10] = Drug metabolism assessed as bacterial metallo-beta-lactamase L1-mediated hydrolysis measured every 2 hrs for 24 hrs by UV-Vis spectroscopic analysis; type: ADME; details: bacteria
Outline: (§4)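 Thioester in Tris buffer at pH 6.0, 7.0 or 8.5, or at pH 7.0 with increasing L1 concentration. Absorbance at 245 nm was recorded every 2 h over 24 h.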

Bacteria [11] = experiment: Binding affinity to bacterial metallo-beta-lactamase L1 expressed in Escherichia coli BL21 (DE3) assessed as change in gibbs free energy by ITC method
[12] = Stability in Tris buffer at pH 6 to 8.5 measured every 2 hrs for 24 hrs by UV-Vis spectroscopic analysis; type: physicochemical; details: pH 6, 24 h; outline: as §4
Bacteria [13] = experiment: Binding affinity to bacterial metallo-beta-lactamase L1 expressed in Escherichia coli BL21 (DE3) assessed as change in entropy by ITC method
[14] = Binding affinity to bacterial metallo-beta-lactamase L1 expressed in Escherichia coli BL21 (DE3) by ITC method; design: species or system Bacteria
Bacteria [15] = experiment: Binding affinity to bacterial metallo-beta-lactamase L1 expressed in Escherichia coli BL21 (DE3) assessed as change in enthalpy by ITC method
Bacteria [16] = experiment: Binding affinity to bacterial metallo-beta-lactamase L1 expressed in Escherichia coli BL21 (DE3) at 2 to 10 mM after 1 hr by STD NMR method; outline: as §2

inhibition (Bacteria [1]) | MIC (Escherichia coli) [µg/mL] | inhibition (Bacteria [2]) | MIC (Bacteria [3]) [µg/mL] | fold change (FC) (Bacteria [4]) | IC50 [5] [nM] | inhibition (Bacteria [6]) [%] | Activity (Bacteria [7]) | Drug metabolism [8] | Retention_time [9] [min] | Drug metabolism [10] | deltaG (Bacteria [11]) [kcal/mol] | Stability [12] | TdeltaS (Bacteria [13]) [kcal/mol] | deltaH (Bacteria [15]) [kcal/mol] | Activity (Bacteria [16]) | SMILES | Activity (L929) | Kd [14] [nM]
inactive | 4 | inactive | 16 | 2 to 4 | 800 | 90 to 95 |  |  |  |  |  |  |  |  |  | O=C(O)CSC(=O)[C@H](Cc1c[nH]c2ccccc12)NC(=O)c1cccc([N+](=O)[O-])c1 |  | 
inactive | 4 | inactive | 16 | 2 to 4 | 1200 | 90 to 95 |  |  |  |  |  |  |  |  |  | CSCC[C@H](NC(=O)c1cccc(Br)c1)C(=O)SCC(=O)O |  | 
 |  |  |  |  |  |  | Active |  |  |  |  |  |  |  |  | O=C(O)CS |  | 
inactive | 4 | inactive | 16 | 2 to 4 | 750 | 90 to 95 |  |  |  |  |  |  |  |  |  | O=C(O)CSC(=O)[C@H](Cc1c[nH]c2ccccc12)NC(=O)c1ccc(F)cc1 |  | 
inactive | 4 | inactive | 16 | 2 to 4 | 940 | 90 to 95 |  |  | 4.5 | Metabolite_Detected | -6.43 | Stable | -21.8 | -28.2 | Active | CSCC[C@H](NC(=O)c1ccc(Cl)cc1)C(=O)SCC(=O)O | Non-Toxic | 19700
inactive | 4 | inactive | 16 | 2 to 4 | 880 | 90 to 95 |  |  |  |  |  |  |  |  |  | O=C(O)CSC(=O)[C@H](Cc1c[nH]c2ccccc12)NC(=O)c1ccc(Br)cc1 |  | 

The remaining lines, values behind:

SMILES | inhibition (Bacteria [1]) | MIC (Escherichia coli) [µg/mL] | inhibition (Bacteria [2]) | MIC (Bacteria [3]) [µg/mL] | fold change (FC) (Bacteria [4]) | IC50 [5] [nM] | inhibition (Bacteria [6]) [%] | Activity (Bacteria [7]) | Drug metabolism [8] | Retention_time [9] [min] | Drug metabolism [10] | deltaG (Bacteria [11]) [kcal/mol] | Stability [12] | TdeltaS (Bacteria [13]) [kcal/mol] | deltaH (Bacteria [15]) [kcal/mol] | Activity (Bacteria [16]) | Activity (L929) | Kd [14] [nM]
O=C(O)CSC(=O)[C@H](Cc1c[nH]c2ccccc12)NC(=O)c1ccc(C(F)(F)F)cc1 | inactive | 4 | inactive | 16 | 2 to 4 | 1030 | 90 to 95 |  |  |  |  |  |  |  |  |  |  | 
O=C(O)CSC(=O)[C@H](Cc1c[nH]c2ccccc12)NC(=O)c1ccc(Cl)cc1 | inactive | 4 | inactive | 8 | 2 to 4 | 190 | 90 to 95 |  |  |  |  |  |  |  |  |  |  | 
O=C(O)CSC(=O)[C@H](Cc1c[nH]c2ccccc12)NC(=O)c1cccc(Br)c1 | inactive | 4 | inactive | 16 | 2 to 4 | 620 | 90 to 95 |  |  |  |  |  |  |  |  |  |  | 
CSCC[C@H](NC(=O)c1ccc(Cl)cc1)C(=O)O |  |  |  |  |  |  |  | Active | Metabolite_Detected | 4.2 |  |  |  |  |  |  |  | 
CSCC[C@H](NC(=O)c1ccc([N+](=O)[O-])cc1)C(=O)SCC(=O)O | inactive | 4 | inactive | 8 | 2 to 4 | 170 | 90 to 95 |  |  |  | Metabolite_Detected | -7.18 | Stable | -9.6 | -16.8 |  | Non-Toxic | 5500
O=C(O)CSC(=O)[C@H](Cc1c[nH]c2ccccc12)NC(=O)c1ccc([N+](=O)[O-])cc1 | inactive | 4 | inactive | 8 | 2 to 4 | 370 | 90 to 95 |  |  |  | Metabolite_Detected |  | Stable |  |  |  |  | 
